The nature of test [1]: Selectivity ratio of IC50 for recombinant SHP2 (unknown origin) to IC50 for recombinant Mycobacterium tuberculosis PTPB.
Test [2] deals with T1, Tyrosine-protein phosphatase non-receptor type 22 (Homo sapiens, UniProt Q9Y2R2).
T1 sequence (Q9Y2R2 whole entry): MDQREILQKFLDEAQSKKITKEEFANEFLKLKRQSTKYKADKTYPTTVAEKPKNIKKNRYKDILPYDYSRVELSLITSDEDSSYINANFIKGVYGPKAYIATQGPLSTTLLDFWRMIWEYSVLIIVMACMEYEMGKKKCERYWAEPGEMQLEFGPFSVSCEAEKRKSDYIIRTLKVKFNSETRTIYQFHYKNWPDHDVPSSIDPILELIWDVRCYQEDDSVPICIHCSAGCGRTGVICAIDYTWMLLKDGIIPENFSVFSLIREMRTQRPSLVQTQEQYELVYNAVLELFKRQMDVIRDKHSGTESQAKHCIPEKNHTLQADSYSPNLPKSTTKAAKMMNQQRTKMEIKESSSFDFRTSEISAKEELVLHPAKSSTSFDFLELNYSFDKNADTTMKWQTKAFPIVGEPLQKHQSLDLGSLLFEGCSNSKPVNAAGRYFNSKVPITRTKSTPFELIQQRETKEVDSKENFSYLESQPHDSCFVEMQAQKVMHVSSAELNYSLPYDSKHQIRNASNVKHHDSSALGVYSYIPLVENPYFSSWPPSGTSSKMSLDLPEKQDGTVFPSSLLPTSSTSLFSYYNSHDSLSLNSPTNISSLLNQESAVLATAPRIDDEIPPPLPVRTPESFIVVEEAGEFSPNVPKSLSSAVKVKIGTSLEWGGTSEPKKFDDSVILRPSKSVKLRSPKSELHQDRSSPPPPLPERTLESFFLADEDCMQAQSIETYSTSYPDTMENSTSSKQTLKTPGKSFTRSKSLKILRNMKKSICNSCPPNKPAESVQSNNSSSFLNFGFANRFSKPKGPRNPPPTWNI
The test can be described thus: Inhibition of recombinant LYP (unknown origin) using pNPP as substrate by spectrophotometric method. The method in brief: (§1)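 Recombinant PTP prepared in-house, assayed with pNPP substrate in 50 mM 3,3-dimethylglutarate buffer pH 7.0 containing 1 mM EDTA and 150 mM NaCl at 25 °C, in 96-well format. p-Nitrophenol product was quantified by absorbance at 405 nm. Non-enzymatic pNPP hydrolysis was corrected using a no-enzyme control.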

Test [3] deals with Tyrosine-protein phosphatase non-receptor type 13 (Homo sapiens, UniProt Q12923). The test can be described thus: Inhibition of recombinant FAP1 (unknown origin) using pNPP as substrate by spectrophotometric method. In short, it runs like this: as §1
The nature of test [4]: Selectivity ratio of IC50 for recombinant FAP1 (unknown origin) to IC50 for recombinant Mycobacterium tuberculosis PTPB.
A short description of test [5]: Selectivity ratio of IC50 for recombinant PTP1B (unknown origin) to IC50 for recombinant Mycobacterium tuberculosis PTPB.
Test [6] is described as follows: Selectivity ratio of IC50 for recombinant CD45 (unknown origin) to IC50 for recombinant Mycobacterium tuberculosis PTPB.
Test [7] can be described thus: Inhibition of recombinant Mycobacterium tuberculosis PTPB using pNPP as substrate by spectrophotometric method. The method in brief: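 Recombinant enzyme made in-house. Substrate pNPP in 50 mM 3,3-dimethylglutarate buffer, pH 7.0, with 1 mM EDTA and 150 mM NaCl, at 25 °C, screened in 96-well format. p-Nitrophenol product read at 405 nm. Non-enzymatic pNPP hydrolysis was corrected using a control without enzyme.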

Test [8] has as its target T2, Tyrosine-protein phosphatase non-receptor type 11 (Homo sapiens, UniProt Q06124).
T2 sequence (Q06124 whole entry): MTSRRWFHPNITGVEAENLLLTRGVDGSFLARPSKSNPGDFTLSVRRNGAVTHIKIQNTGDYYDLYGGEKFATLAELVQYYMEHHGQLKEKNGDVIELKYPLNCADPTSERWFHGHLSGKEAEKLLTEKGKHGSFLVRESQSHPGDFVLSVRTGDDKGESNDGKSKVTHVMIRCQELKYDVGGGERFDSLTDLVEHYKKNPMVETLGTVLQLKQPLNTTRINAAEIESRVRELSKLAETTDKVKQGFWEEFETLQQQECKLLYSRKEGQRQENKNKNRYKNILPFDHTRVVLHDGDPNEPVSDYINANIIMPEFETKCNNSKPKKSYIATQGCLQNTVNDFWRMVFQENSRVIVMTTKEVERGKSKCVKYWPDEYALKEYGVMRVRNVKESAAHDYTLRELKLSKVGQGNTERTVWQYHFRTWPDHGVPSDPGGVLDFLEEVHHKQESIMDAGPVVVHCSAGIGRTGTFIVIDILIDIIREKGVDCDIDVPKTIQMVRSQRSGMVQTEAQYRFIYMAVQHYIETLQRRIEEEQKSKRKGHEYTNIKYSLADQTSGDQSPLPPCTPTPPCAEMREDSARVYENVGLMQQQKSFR
Kind of test: Inhibition of recombinant SHP2 (unknown origin) using pNPP as substrate by spectrophotometric method. In short, it runs like this:
as §1

Structures are written as SMILES. pIC50: −log10 of the molar value.

As usually defined, the pIC50 is the IC50 on a negative log10 scale, so that one unit is a factor of ten.

Chain of Tyrosine-protein phosphatase non-receptor type 13 (Q12923 whole entry): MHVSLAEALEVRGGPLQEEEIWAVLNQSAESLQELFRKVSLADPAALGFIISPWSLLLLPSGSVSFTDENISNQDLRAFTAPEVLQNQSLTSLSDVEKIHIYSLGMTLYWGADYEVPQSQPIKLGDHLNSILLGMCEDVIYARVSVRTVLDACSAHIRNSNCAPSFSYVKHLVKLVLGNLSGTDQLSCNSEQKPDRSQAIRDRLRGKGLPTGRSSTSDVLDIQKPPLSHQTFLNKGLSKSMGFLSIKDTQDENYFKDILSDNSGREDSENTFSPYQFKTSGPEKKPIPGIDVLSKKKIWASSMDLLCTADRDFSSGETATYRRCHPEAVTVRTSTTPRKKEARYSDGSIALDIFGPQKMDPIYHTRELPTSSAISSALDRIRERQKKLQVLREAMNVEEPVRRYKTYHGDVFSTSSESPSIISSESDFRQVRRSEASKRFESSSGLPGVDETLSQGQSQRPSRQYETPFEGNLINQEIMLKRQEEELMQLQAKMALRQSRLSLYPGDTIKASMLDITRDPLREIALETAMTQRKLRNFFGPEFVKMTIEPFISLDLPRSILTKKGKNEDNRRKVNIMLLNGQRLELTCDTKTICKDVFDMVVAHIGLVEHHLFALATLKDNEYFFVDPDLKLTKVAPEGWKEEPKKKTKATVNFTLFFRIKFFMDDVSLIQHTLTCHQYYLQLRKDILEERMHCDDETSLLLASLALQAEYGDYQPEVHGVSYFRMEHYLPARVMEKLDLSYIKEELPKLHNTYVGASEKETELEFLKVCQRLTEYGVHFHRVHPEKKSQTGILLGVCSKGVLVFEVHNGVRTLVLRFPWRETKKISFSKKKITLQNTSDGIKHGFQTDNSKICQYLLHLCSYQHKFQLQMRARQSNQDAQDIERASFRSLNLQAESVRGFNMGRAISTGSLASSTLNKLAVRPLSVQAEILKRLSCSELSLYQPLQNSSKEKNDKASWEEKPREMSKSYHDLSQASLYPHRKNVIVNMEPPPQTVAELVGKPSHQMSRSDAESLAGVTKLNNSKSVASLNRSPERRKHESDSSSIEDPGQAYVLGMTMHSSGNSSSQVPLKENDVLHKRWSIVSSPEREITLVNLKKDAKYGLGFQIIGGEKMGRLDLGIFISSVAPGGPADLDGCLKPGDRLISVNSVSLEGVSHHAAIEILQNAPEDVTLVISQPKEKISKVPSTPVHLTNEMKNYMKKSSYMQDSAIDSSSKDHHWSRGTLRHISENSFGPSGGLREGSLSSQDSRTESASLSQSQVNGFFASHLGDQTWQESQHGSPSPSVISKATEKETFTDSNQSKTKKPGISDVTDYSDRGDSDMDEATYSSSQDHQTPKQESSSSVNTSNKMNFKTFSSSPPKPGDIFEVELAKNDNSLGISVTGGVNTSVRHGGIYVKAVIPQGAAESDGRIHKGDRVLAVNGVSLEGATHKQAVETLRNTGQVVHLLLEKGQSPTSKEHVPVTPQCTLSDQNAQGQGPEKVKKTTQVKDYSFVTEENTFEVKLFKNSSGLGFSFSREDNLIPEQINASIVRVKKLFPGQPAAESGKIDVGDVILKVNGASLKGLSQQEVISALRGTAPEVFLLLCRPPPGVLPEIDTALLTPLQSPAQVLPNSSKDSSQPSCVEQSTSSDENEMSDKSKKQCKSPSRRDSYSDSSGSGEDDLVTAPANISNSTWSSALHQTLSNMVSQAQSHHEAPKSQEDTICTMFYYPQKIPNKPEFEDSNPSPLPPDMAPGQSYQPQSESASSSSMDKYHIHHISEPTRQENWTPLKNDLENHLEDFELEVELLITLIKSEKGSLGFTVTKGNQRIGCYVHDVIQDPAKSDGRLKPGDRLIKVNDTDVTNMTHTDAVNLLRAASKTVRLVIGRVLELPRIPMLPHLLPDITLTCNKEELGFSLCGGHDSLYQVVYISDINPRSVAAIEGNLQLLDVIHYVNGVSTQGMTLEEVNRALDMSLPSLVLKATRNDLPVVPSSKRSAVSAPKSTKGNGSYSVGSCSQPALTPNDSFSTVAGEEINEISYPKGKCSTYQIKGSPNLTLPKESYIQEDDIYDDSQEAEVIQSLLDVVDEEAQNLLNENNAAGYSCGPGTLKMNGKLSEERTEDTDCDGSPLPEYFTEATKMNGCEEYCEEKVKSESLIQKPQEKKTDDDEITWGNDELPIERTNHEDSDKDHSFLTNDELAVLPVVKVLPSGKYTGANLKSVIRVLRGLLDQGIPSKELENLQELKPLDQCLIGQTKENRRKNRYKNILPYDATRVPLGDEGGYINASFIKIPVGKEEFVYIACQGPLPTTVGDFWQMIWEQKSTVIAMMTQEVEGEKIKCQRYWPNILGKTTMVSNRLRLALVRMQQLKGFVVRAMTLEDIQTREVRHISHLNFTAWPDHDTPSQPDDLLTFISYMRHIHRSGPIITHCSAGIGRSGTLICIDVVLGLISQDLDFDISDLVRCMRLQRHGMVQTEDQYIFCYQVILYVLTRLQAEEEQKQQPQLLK

With `Cc1ccc(S(=O)(=O)NNC(=O)COc2ccc3cc(C(O)(C(F)(F)F)C(F)(F)F)c(O)cc3c2)cc1`, the Ratio IC50 in test [1], in test [4], in test [5] and in test [6] was above 7 throughout. The negative logarithm of the IC50 (pIC50) in test [2] is 4.81; in test [3] it was 4.83; in test [7], 5.64; in test [8], 4.69.

The record behind these values is ChEMBL document CHEMBL3861950, “Design, synthesis and evaluation of novel 19F magnetic resonance sensitive protein tyrosine phosphatase inhibitors” (Medchemcomm, 2016).
